Results on two molecules are retold here after ChEMBL document CHEMBL1255410, “Activity of the investigational fluoroquinolone finafloxacin against ciprofloxacin-sensitive and -resistant Acinetobacter baumannii isolates” (2010).

Common to all, as to assay type: functional
Assay [1] relates to Acinetobacter baumannii. The experiment in a line: Antimicrobial activity against Acinetobacter baumannii isolate 11 at pH 7.2. The procedure, abridged: (§1)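 MIC by agar dilution on Mueller-Hinton agar under standard conditions (pH 7.2), against isolates with characterized gyrA/parC genes. Agar pH was checked after solidifying. Plates for both drugs were prepared the same day from freshly made media, and MICs were determined simultaneously with the pH 5.8 set.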

The test system of assay [2] is Acinetobacter baumannii. The experiment in a line: Antimicrobial activity against Acinetobacter baumannii isolate 18 at pH 7.2. The procedure, abridged: as §1
Assay [3] concerns Acinetobacter baumannii. The experiment in a line: Antimicrobial activity against Acinetobacter baumannii isolate 20 harboring GyrA Ser83-Leu mutation at pH 7.2. The procedure, abridged: as §1
For assay [4], the system named is Acinetobacter baumannii. In words: Antimicrobial activity against Acinetobacter baumannii isolate 53 harboring GyrA Ser83-Leu and ParC Ser80-Leu mutation at pH 7.2. In a few lines: (§2)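 Agar dilution MIC on Mueller-Hinton agar. For the acidic condition, HCl was added to bring the agar to pH 5.8 before pouring the antibiotic plates, and the pH was checked after the agar set. The standard condition was pH 7.2. Both drugs' plates were made the same day from fresh medium, and MICs were read at the same time.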

In assay [5] the test system is Acinetobacter baumannii. The experiment in a line: Antimicrobial activity against Acinetobacter baumannii isolate 59 harboring GyrA Ser83-Leu and ParC Glu84-Lys mutation at pH 7.2. In a few lines:
(§3)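 Agar dilution MIC on Mueller-Hinton agar under standard conditions (pH 7.2). Antibiotic-containing plates were made the same day from freshly prepared medium. Agar pH was checked after solidifying. Both fluoroquinolones were tested simultaneously against A. baumannii isolates with characterized gyrA/parC genes. MICs are in μg/ml.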

The test system of assay [6] is Acinetobacter baumannii. In words: Antimicrobial activity against Acinetobacter baumannii isolate 12 at pH 5.8. In a few lines: (§4)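 MIC by agar dilution on Mueller-Hinton agar acidified to pH 5.8 with HCl before antibiotic-containing plates were poured. Agar pH was rechecked once the agar had solidified. Isolates had characterized gyrA/parC genes. Plates for both drugs were made the same day from fresh media, and MICs were read in parallel with the standard-pH set.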

For assay [7], the system named is Acinetobacter baumannii. The experiment in a line: Antimicrobial activity against Acinetobacter baumannii isolate 14 at pH 5.8. The procedure, abridged: as §4
Assay [8] relates to Acinetobacter baumannii. In words: Antimicrobial activity against Acinetobacter baumannii isolate 26 harboring GyrA Ser83-Leu mutation at pH 5.8. The procedure, abridged: as §4
Assay [9] relates to Acinetobacter baumannii. The experiment in a line: Antimicrobial activity against Acinetobacter baumannii isolate 54 harboring GyrA Ser83-Leu and ParC Ser80-Leu mutation at pH 5.8. The procedure, abridged:
as §2

Assay [10] has as its system Acinetobacter baumannii. The experiment in a line: Antimicrobial activity against Acinetobacter baumannii isolate 45 harboring GyrA Ser83-Leu and ParC Ser80-Leu mutation at pH 7.2. The procedure, abridged: as §2
The subject of assay [11] is Acinetobacter baumannii. In words: Antimicrobial activity against Acinetobacter baumannii isolate 46 harboring GyrA Ser83-Leu and ParC Ser80-Leu mutation at pH 7.2. The procedure, abridged: as §2
The subject of assay [12] is Acinetobacter baumannii. In words: Antimicrobial activity against Acinetobacter baumannii isolate 47 harboring GyrA Ser83-Leu and ParC Ser80-Phe mutation at pH 7.2. In a few lines:
as §2

For assay [13], the system named is Acinetobacter baumannii. The experiment in a line: Antimicrobial activity against adeB overexpressing Acinetobacter baumannii isolate 68 harboring GyrA Ser83-Leu and ParC Ser80-Leu mutation at pH 7.2. The procedure, abridged:
as §3

Molecules are shown by their SMILES. Converted amounts (≈) assume the structure as drawn.

With `O=C(O)c1cn(C2CC2)c2cc(N3CCNCC3)c(F)cc2c1=O` [CIPROFLOXACIN], the MIC (usually the smallest concentration in the dilution series that meets the test's criterion for growth inhibition) is 0.25 µg/mL (≈ 0.754 µM) with Acinetobacter baumannii [1]; 1 µg/mL (≈ 3.02 µM) in the assay on Acinetobacter baumannii [2]; 2 µg/mL (≈ 6.04 µM) in the assay on Acinetobacter baumannii [3]; 128 µg/mL (≈ 386 µM) with Acinetobacter baumannii [4]; 128 µg/mL (≈ 386 µM) in the assay on Acinetobacter baumannii [5]; 2 µg/mL (≈ 6.04 µM) in the assay with Acinetobacter baumannii [6]. Further, the MIC in the assay on Acinetobacter baumannii [7] is 4 µg/mL (≈ 12.1 µM); in the assay with Acinetobacter baumannii [8], 32 µg/mL (≈ 96.6 µM); in the assay on Acinetobacter baumannii [9] it was over 128 µg/mL.
For `N#Cc1c(N2C[C@@H]3NCCO[C@H]3C2)c(F)cc2c(=O)c(C(=O)O)cn(C3CC3)c12` [FINAFLOXACIN], the MIC with Acinetobacter baumannii [1] was 0.25 µg/mL (≈ 0.628 µM); with Acinetobacter baumannii [2] it was 1 µg/mL (≈ 2.51 µM); with Acinetobacter baumannii [3], 1 µg/mL (≈ 2.51 µM); in the assay with Acinetobacter baumannii [10], 16 µg/mL (≈ 40.2 µM); in the assay on Acinetobacter baumannii [11], 16 µg/mL (≈ 40.2 µM); against Acinetobacter baumannii [12], 32 µg/mL (≈ 80.3 µM). Further, the MIC was determined as 32 µg/mL (≈ 80.3 µM) against Acinetobacter baumannii [4]; 64 µg/mL (≈ 161 µM) against Acinetobacter baumannii [5]; 64 µg/mL (≈ 161 µM) against Acinetobacter baumannii [13]; 0.12 µg/mL (≈ 0.301 µM) in the assay on Acinetobacter baumannii [6]; 0.25 µg/mL (≈ 0.628 µM) against Acinetobacter baumannii [7]; 2 µg/mL (≈ 5.02 µM) with Acinetobacter baumannii [8]. Also, the MIC with Acinetobacter baumannii [9] is 4 µg/mL (≈ 10 µM).
